Legend:
OVCAR-3 = assay: Growth inhibition of human OVCAR3 cells assessed as cell growth at 10 uM after 48 hrs by sulforhodamine B assay; type: functional; conditions: OVCAR-3, 48 h, read-out: Activity
Procedure, shortened: (§1)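 NCI 60-cell-line panel screen (nine cancer types). Compounds added at single concentration 10^-5 M, cultures incubated 48 h; growth inhibition percentages reported.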

NCI-H460 = assay: Growth inhibition of human NCI-H460 cells assessed as cell growth at 10 uM after 48 hrs by sulforhodamine B assay; type: functional; conditions: NCI-H460, 48 h, read-out: Activity; procedure, shortened: as §1
UO-31 = assay: Growth inhibition of human UO31 cells assessed as cell growth at 10 uM after 48 hrs by sulforhodamine B assay; type: functional; conditions: UO-31, 48 h, read-out: Activity
Procedure, shortened: (§2)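 NCI 60-cell-line panel from nine tumour types (leukaemia, lung, colon, CNS, melanoma, ovarian, renal, prostate, breast). Each compound was added at one single concentration, and cultures were incubated for 48 h. Results are reported as percent growth inhibition.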

SK-OV-3 = assay: Growth inhibition of human SKOV3 cells assessed as cell growth at 10 uM after 48 hrs by sulforhodamine B assay; type: functional; conditions: SK-OV-3, 48 h, read-out: Activity; procedure, shortened: as §1
EKVX = assay: Growth inhibition of human EKVX cells assessed as cell growth at 10 uM after 48 hrs by sulforhodamine B assay; type: functional; conditions: read-out: Activity; procedure, shortened: as §1
IGROV-1 = assay: Growth inhibition of human IGROV1 cells assessed as cell growth at 10 uM after 48 hrs by sulforhodamine B assay; type: functional; conditions: IGROV-1, 48 h, read-out: Activity; procedure, shortened: as §1
HCT-116 = assay: Growth inhibition of human HCT116 cells assessed as cell growth at 10 uM after 48 hrs by sulforhodamine B assay; type: functional; conditions: HCT-116, 48 h, read-out: Activity; procedure, shortened: as §1
NCI-H23 = assay: Growth inhibition of human NCI-H23 cells assessed as cell growth at 10 uM after 48 hrs by sulforhodamine B assay; type: functional; conditions: NCI-H23, 48 h, read-out: Activity; procedure, shortened: as §1
A498 = assay: Growth inhibition of human A498 cells assessed as cell growth at 10 uM after 48 hrs by sulforhodamine B assay; type: functional; conditions: A498, 48 h, read-out: Activity; procedure, shortened: as §1
RXF 393 = assay: Growth inhibition of human RXF393 cells assessed as cell growth at 10 uM after 48 hrs by sulforhodamine B assay; type: functional; conditions: RXF 393, 48 h, read-out: Activity; procedure, shortened: as §1
SR = assay: Growth inhibition of human SR cells assessed as cell growth at 10 uM after 48 hrs by sulforhodamine B assay; type: functional; conditions: read-out: Activity; procedure, shortened: as §2
BT-549 = assay: Growth inhibition of human BT549 cells assessed as cell growth at 10 uM after 48 hrs by sulforhodamine B assay; type: functional; conditions: BT-549, 48 h, read-out: Activity; procedure, shortened: as §1
Malme-3M = assay: Growth inhibition of human MALME-3M cells assessed as cell growth at 10 uM after 48 hrs by sulforhodamine B assay; type: functional; conditions: read-out: Activity; procedure, shortened: as §1
HCT-15 = assay: Growth inhibition of human HCT15 cells assessed as cell growth at 10 uM after 48 hrs by sulforhodamine B assay; type: functional; conditions: HCT-15, 48 h, read-out: Activity; procedure, shortened: as §1
MOLT-4 = assay: Growth inhibition of human MOLT4 cells assessed as cell growth at 10 uM after 48 hrs by sulforhodamine B assay; type: functional; conditions: MOLT-4, 48 h, read-out: Activity; procedure, shortened: as §1
A549 = assay: Growth inhibition of human A549/ATCC cells assessed as cell growth at 10 uM after 48 hrs by sulforhodamine B assay; type: functional; conditions: A549, 48 h, read-out: Activity; procedure, shortened: as §1
ACHN = assay: Growth inhibition of human ACHN cells assessed as cell growth at 10 uM after 48 hrs by sulforhodamine B assay; type: functional; conditions: read-out: Activity; procedure, shortened: as §1
MDA-MB-468 = assay: Growth inhibition of human MDA-MB-468 cells assessed as cell growth at 10 uM after 48 hrs by sulforhodamine B assay; type: functional; conditions: MDA-MB-468, 48 h, read-out: Activity; procedure, shortened: as §1
CCRF-CEM = assay: Growth inhibition of human CCRF-CEM cells assessed as cell growth at 10 uM after 48 hrs by sulforhodamine B assay; type: functional; conditions: read-out: Activity; procedure, shortened: as §1
MDA-MB-231 = assay: Growth inhibition of human MDA-MB-231 cells assessed as cell growth at 10 uM after 48 hrs by sulforhodamine B assay; type: functional; conditions: MDA-MB-231, 48 h, read-out: Activity; procedure, shortened: as §1
RPMI-8226 = assay: Growth inhibition of human RPMI8226 cells assessed as cell growth at 10 uM after 48 hrs by sulforhodamine B assay; type: functional; conditions: RPMI-8226, 48 h, read-out: Activity; procedure, shortened: as §1
HepG2 = assay: Cytotoxicity in human HepG2 cells assessed as reduction in cell viability incubated for 48 hrs by MTT assay; type: functional, cell-based; conditions: HepG2, 48 h
Procedure, shortened: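 HepG2 and HL60 (ATCC) grown in DMEM with 10% FBS, 2 mM L-glutamine, penicillin/streptomycin, amphotericin B at 37 °C, 5% CO2. Samples dissolved in DMSO, diluted thousandfold in assay. Cells seeded in serum-free medium, treated with serial concentrations 48 h; MTT 4 h, formazan dissolved in acidified isopropanol, A570. Triplicates averaged; viability relative to untreated/vehicle control.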

Hs-578T = assay: Growth inhibition of human Hs 578T cells assessed as cell growth at 10 uM after 48 hrs by sulforhodamine B assay; type: functional; conditions: read-out: Activity; procedure, shortened: as §1
HOP-62 = assay: Growth inhibition of human HOP62 cells assessed as cell growth at 10 uM after 48 hrs by sulforhodamine B assay; type: functional; conditions: HOP-62, 48 h, read-out: Activity; procedure, shortened: as §1
NCI/ADR-RES = assay: Growth inhibition of human NCI-ADR-RES cells assessed as cell growth at 10 uM after 48 hrs by sulforhodamine B assay; type: functional; conditions: read-out: Activity; procedure, shortened: as §1
HT-29 = assay: Growth inhibition of human HT-29 cells assessed as cell growth at 10 uM after 48 hrs by sulforhodamine B assay; type: functional; conditions: HT-29, 48 h, read-out: Activity; procedure, shortened: as §1
SNB-75 = assay: Growth inhibition of human SNB75 cells assessed as cell growth at 10 uM after 48 hrs by sulforhodamine B assay; type: functional; conditions: SNB-75, 48 h, read-out: Activity; procedure, shortened: as §2
SNB-19 = assay: Growth inhibition of human SNB19 cells assessed as cell growth at 10 uM after 48 hrs by sulforhodamine B assay; type: functional; conditions: SNB-19, 48 h, read-out: Activity; procedure, shortened: as §2
DU-145 = assay: Growth inhibition of human DU145 cells assessed as cell growth at 10 uM after 48 hrs by sulforhodamine B assay; type: functional; conditions: DU-145, 48 h, read-out: Activity; procedure, shortened: as §1
HL-60(TB) = assay: Growth inhibition of human HL-60(TB) cells assessed as cell growth at 10 uM after 48 hrs by sulforhodamine B assay; type: functional; conditions: HL-60, 48 h, read-out: Activity
Procedure, shortened: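 Screened by the NCI in its 60-cell-line panel covering nine cancer types, including leukemia. Compounds were added at a single concentration, and the cultures were incubated for 48 h. Results are reported as percent growth inhibition.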

OVCAR-5 = assay: Growth inhibition of human OVCAR5 cells assessed as cell growth at 10 uM after 48 hrs by sulforhodamine B assay; type: functional; conditions: OVCAR-5, 48 h, read-out: Activity; procedure, shortened: as §1
MDA-MB-435 = assay: Growth inhibition of human MDA-MB-435 cells assessed as cell growth at 10 uM after 48 hrs by sulforhodamine B assay; type: functional; conditions: MDA-MB-435, 48 h, read-out: Activity; procedure, shortened: as §1

| SMILES | growth at 10 µM (OVCAR-3) | growth at 10 µM (NCI-H460) | growth at 10 µM (UO-31) | growth at 10 µM (SK-OV-3) | growth at 10 µM (EKVX) | growth at 10 µM (IGROV-1) | growth at 10 µM (HCT-116) | growth at 10 µM (NCI-H23) | growth at 10 µM (A498) | growth at 10 µM (RXF 393) | growth at 10 µM (SR) | growth at 10 µM (BT-549) | growth at 10 µM (Malme-3M) | growth at 10 µM (HCT-15) | growth at 10 µM (MOLT-4) | growth at 10 µM (A549) | growth at 10 µM (ACHN) | growth at 10 µM (MDA-MB-468) | growth at 10 µM (CCRF-CEM) | growth at 10 µM (MDA-MB-231) | further results |
| --- | --- | --- | --- | --- | --- | --- | --- | --- | --- | --- | --- | --- | --- | --- | --- | --- | --- | --- | --- | --- | --- |
| COc1cccc(-n2nc(C(=O)NCc3ccccc3C)nc2-c2cc(OC)c(OC)c(OC)c2)c1 | 81% | 96.4% | 35.9% | 87.7% | 73.3% | 72% | 85.2% | 84% | 95.9% | 109% | 65.8% | 86.2% | 94.7% | 74.3% | 80% | 69.2% | 90.5% | 90.1% | 104% | 73.5% | growth at 10 µM (RPMI-8226): 95.7%; IC50 (HepG2): 3.85 µM; growth at 10 µM (Hs-578T): 77.6%; growth at 10 µM (HOP-62): 71%; growth at 10 µM (NCI/ADR-RES): 63.1%; growth at 10 µM (HT-29): 80.2%; growth at 10 µM (SNB-75): 31.7%; growth at 10 µM (SNB-19): 83.2%; growth at 10 µM (DU-145): 94.2%; growth at 10 µM (HL-60(TB)): 89%; growth at 10 µM (OVCAR-5): 111%; growth at 10 µM (MDA-MB-435): 85.8% |
| CCOc1ccc(-n2nc(C(=O)Nc3ccc(F)c(F)c3)nc2-c2cc(OC)c(OC)c(OC)c2)cc1 | 61% | 77.9% | 42.6% | 85.2% | 76.5% | 81.3% | 51.2% | 77.3% | 68.9% | 84.6% | 64% | 65.5% | 86.7% | 63.8% | 50% | 62% | 64.5% | 98.6% | 44.1% | 63.1% | growth at 10 µM (RPMI-8226): 12.3%; IC50 (HepG2): 31.8 µM; growth at 10 µM (Hs-578T): 48.1%; growth at 10 µM (HOP-62): 89.1%; growth at 10 µM (NCI/ADR-RES): 67.5%; growth at 10 µM (HT-29): 74.6%; growth at 10 µM (SNB-75): 74.4%; growth at 10 µM (SNB-19): 86.8%; growth at 10 µM (DU-145): 80%; growth at 10 µM (HL-60(TB)): 89%; growth at 10 µM (OVCAR-5): 101%; growth at 10 µM (MDA-MB-435): 70.3% |
